In series [1] the test system is Rattus norvegicus. The series can be described thus: Retinotoxicity in male Wistar albino rat assessed as reduction in 10 Hz flicker ERG at 200 mg/kg, ip administered QD for 45 days by electroretinogram analysis relative to control. It counts as toxicity, organism-based. Also on record: dose 200 mg/kg, route intraperitoneal. To be noted: in vivo, 1080 h.
The test system of series [2] is Rattus norvegicus. The series can be described thus: Retinotoxicity in female Wistar albino rat assessed as reduction in 10 Hz flicker ERG at 200 mg/kg, ip administered QD for 45 days by electroretinogram analysis relative to control. Also noted: dose 200 mg/kg, route intraperitoneal. Particulars: in vivo, 1080 h. The series is classed as toxicity, organism-based.

The test system of series [3] is Rattus norvegicus. The series can be described thus: Retinotoxicity in Wistar albino rat assessed as increase cone implicit time at 200 mg/kg, ip administered QD for 45 to 90 days relative to control. Also noted: dose 200 mg/kg, route intraperitoneal. To be noted: in vivo. It counts as toxicity, organism-based. The procedure, abridged: (§1)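 Wistar albino rats, 9 weeks old at the start and of both sexes, received one i.p. injection daily for 45 or 90 days. The dose was in 0.9% saline made fresh weekly, against a saline vehicle group. After a 5–7 day washout and at least 12 h of dark adaptation, pupils were dilated (tropicamide 1%, phenylephrine 10%). ERG was then recorded from both eyes under ketamine/xylazine.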

Series [4] has as its system Rattus norvegicus. The series can be described thus: Retinotoxicity in female Wistar albino rat assessed as reduction in 10 Hz flicker ERG at 200 mg/kg, ip administered QD for 90 days by electroretinogram analysis relative to control. The series is classed as toxicity, organism-based. Also on record: dose 200 mg/kg, route intraperitoneal. To be noted: in vivo, 2160 h.

Series [5] relates to Rattus norvegicus. The series can be described thus: Retinotoxicity in male Wistar albino rat assessed as reduction in 10 Hz flicker ERG at 200 mg/kg, ip administered QD for 90 days by electroretinogram analysis relative to control. The series is classed as toxicity, organism-based. To be noted: in vivo, 2160 h. Also on record: dose 200 mg/kg, route intraperitoneal.
For series [6], the system named is Rattus norvegicus. The series can be described thus: Inhibition of cocaine-induced conditioned place preference in rat assessed as time spent in the chamber at 300 mg/kg, ip administered 2.5 hrs prior to cocaine-challenge measured after 12 days for 15 mins (reference value: 7.1 +/- 0.6 mins). The series is classed as functional. Particulars: route intraperitoneal.

Series [7] has as its system Rattus norvegicus. The series can be described thus: Retinotoxicity in Wistar albino rat assessed as increase rod implicit time at 200 mg/kg, ip administered QD for 45 to 90 days relative to control. It counts as toxicity, organism-based. Also noted: dose 200 mg/kg, route intraperitoneal. Particulars: in vivo. In a few lines: as §1
Series [8] concerns Rattus norvegicus. The series can be described thus: Retinotoxicity in Wistar albino rat assessed as increase mesopic implicit time at 200 mg/kg, ip administered QD for 45 to 90 days relative to control. It counts as toxicity, organism-based. Also on record: dose 200 mg/kg, route intraperitoneal. To be noted: in vivo.
Series [9] has as its system Rattus norvegicus. The series can be described thus: Toxicity in Wistar albino rat assessed as mortality at 200 mg/kg, ip measured up to 3 weeks. The series is classed as organism-based. Also on record: dose 200 mg/kg, route intraperitoneal. To be noted: in vivo, 504 h. In a few lines: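 Mixed-sex Wistar albino rats, 15 per group, dosed ip once daily with drug in 0.9% saline. Monitored for mortality, moribundity, clinical signs, feed intake and body weight. Animals in distress over 24 h were euthanized. Some received food supplements or ip fluids during the first 3 weeks.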

For the molecule `C=CC(N)CCC(=O)O` (centres undefined) [VIGABATRIN], the Activity result with Rattus norvegicus [1], in the series with Rattus norvegicus [2], with Rattus norvegicus [3], in the series with Rattus norvegicus [4], in the series on Rattus norvegicus [5] and with Rattus norvegicus [7] was “Toxic” throughout. Further, the Activity entry in the series on Rattus norvegicus [8] and in the series with Rattus norvegicus [9] was “Toxic” each time. In the series with Rattus norvegicus [6], the Time came out at 7.9 min.
